According to paper PMC7078523 (Saudi Pharmaceutical Journal : SPJ, 2020):
Values after ≈ are worked out from the molar mass of the structure shown.

Assays:
[1] = cited from earlier work
In-vivo bioavailability = assay: In-vivo bioavailability; design: species or system rats; details: male, albino, rat, plasma, po, 15 mg/kg
Procedure, shortened: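 Fasted male albino rats (300±25 g), 7 per group, single oral 15 mg/kg as 1 ml aqueous suspension by feeding tube with 10 ml water. Orbital sinus blood into heparin at 0–48 h; plasma stored at -80 °C. Acetonitrile protein precipitation, propranolol internal standard, LC-MS/MS over 10–6000 ng/mL. Non-compartmental parameters per rat; AUC0-48 by log-linear trapezoidal rule, kel from terminal slope, t1/2 = 0.693/kel.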

[2] = Phase solubility study of GRI with β-CD, NS2 and NS3; assay type: physicochemical; details: distilled water
In-vitro release study = assay type: physicochemical

Row | SMILES | Aqueous solubility ([1]; physiological pH, ref Swaminathan et al., 2007) | AUC(0-t) (In-vivo bioavailability) [ng·h/mL] | Cmax (In-vivo bioavailability) [ng/mL] | Tmax (In-vivo bioavailability) [h] | half-life (In-vivo bioavailability) [h] | k el (In-vivo bioavailability) [s⁻¹] | solubility [2] [µM] | GRI cumulative percent released/dissolved after 2 hrs (In-vitro release study; 0.1 N HCl (pH 1.2), 37 °C, 50 rpm) [%] | GRI cumulative percent released/dissolved after 7 h (In-vitro release study; 2 h 0.1 N HCl then 5 hrs phosphate buffer pH 7.4) [%] | Dissolution efficiency (%D.E.) (In-vitro release study; after 7 hrs) [%] | Best fitted release kinetics model (In-vitro release study; highest correlation coefficient (R^2)) | Biopharmaceutics Classification System (BCS) class ([1]; ref Amidon et al., 1995) | log P (octanol/water) ([1]; ref Arida et al., 2007)
1 | CCC(C)n1ncn(-c2ccc(N3CCN(c4ccc(OCC5COC(Cn6cncn6)(c6ccc(Cl)cc6Cl)O5)cc4)CC3)cc2)c1=O (stereo not shown) [itraconazole] | about 1 ng mL^−1 |  |  |  |  |  |  |  |  |  |  |  | 
2 | COC1=CC(=O)C[C@@H](C)[C@]12Oc1c(Cl)c(OC)cc(OC)c1C2=O [GRI, Griseofulvin] |  | 22500 | 1810 | 2 | 20 | 1.03e-05 | ~35 (≈ 12.3 µg/mL) | 21.81 ± 0.07 | 27.43 ± 0.32 | 23.87 | Higuchi release kinetics model | class II | 2.15
